Source: paper PMC3724457 (Cellular and molecular life sciences : CMLS, 2009)
Like-named read-outs stand apart in the source and are kept apart here. One block for each molecule: values may come before it. *1 amine or outer side, *2 acyl side, *3 side chain or, on linkers, in order; H or OH if unused. Where a SMILES comes first, the peptide text is derived from it. Bridges are numbered along the chain shown (N, C = ends). Roman numbers before positions name the chains, in order. [ ]: non-standard residue; d: D form. Actinocin(9to1) = Cc1c2oc3c(C)ccc(C(=O)[*:1])c3nc-2c(C(=O)[*:2])c(N)c1=O; NMeV = CN[C@H](C(=O)O)C(C)C; Sar = CNCC(=O)O

B1: GST-ZO1-PDZ2 WT (domain or fragment, human)
chain: KVTLVKSRKNEEYGLRLASHIFVKEISQDSLAARDGNIQEGDVVLKINGTVTENMSLTDAKTLIERSKGKLKMVVQRDE

Columns and labels:
[1] = test system: GST-ZO1-PDZ1–3; assay: Lipid-overlay assay; type: binding, human; conditions: PIP strips, not quantitative, no membrane environment
Summary of the method: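 A GST-fused human ZO-1 PDZ1–3 construct was overlaid on nitrocellulose membranes carrying immobilised phospholipids, following the manufacturer's protocol. GST served as negative control and the GST-PH domain of LL5α as positive control. Lipids were not in a membrane environment, and the readout is qualitative.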

[2] = target: Connexin43 (Homo sapiens) (UniProt P17302); conditions: cited from earlier work
[3] = target: Connexin43 (Homo sapiens) (UniProt P17302); conditions: cited from earlier work; remark: listed apart in the source
[4] = test system: GST-ZO2-PDZ2 WT binding to Cx43 peptide; assay: Pull-down competition by phospholipids; parameters: species or system mouse; conditions: 3 µg GST-ZO2-PDZ2 WT preincubated with phospholipid liposomes
Summary of the method: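 3 μg GST-ZO-2 PDZ2 WT was preincubated with phospholipid liposomes at increasing concentrations. It was then pulled down with Cx43 C-terminal 20-mer peptide coupled to CNBr-activated Sepharose 4B at 5–7 mg/ml.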

[5] = target: GST-ZO2-PDZ2 WT (mouse); assay: SEC
[6] = target: Connexin 43 (Cx43) C-terminal peptide; assay: ITC
[7] = test system: nuclear speckles; conditions: transcriptional inhibition; ref [39]; cited from earlier work
[8] = test system: GST-ZO1-PDZ2; assay: Kinetic SPR measurements; type: binding, human; conditions: 1 µM protein, POPC/POPE/POPS/PtdInsP (37:40:20:3) vesicles, 20 mM HEPES pH 7.4, 0.16 M KCl
Summary of the method: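 GST-fused PDZ2 was expressed in E. coli BL21(DE3) with IPTG induction at 37°C for 4 h, then purified on glutathione-Sepharose. Active sensor surface carried PtdInsP-containing vesicles and the control surface carried POPC/POPE (60:40) vesicles, both from 0.4 mg/ml lipid solution and loaded to equal RU. Seven PtdInsP species were compared. Kinetic data gave relative membrane affinity only; no Kd was derived.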

[9] = test system: GST-ZO1-PDZ2; assay: ELISA PtdInsP binding assay; parameters: species or system human; conditions: ELISA on PIP plates, absorbance 450 nm, n=3, protein 10 nM, 1 h room temperature
Summary of the method: (§1)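 GST-fusion PDZ2 domains (ZO-1 human, ZO-2 mouse) or GST-PH domain of PLC-δ1 (positive control) at 10 nM, with GST as negative control, were incubated 1 h at room temperature on preblocked PtdInsP-coated plates. Wells were washed three times with PBS/0.1% Tween-20, then probed 1 h at room temperature with HRP-anti-GST. Detection used TMB substrate with absorbance at 450 nm; mean ± SD, n = 3.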

[10] = test system: GST-ZO2-PDZ2; assay: ELISA PtdInsP binding assay; parameters: species or system mouse; conditions: ELISA on PIP plates, absorbance 450 nm, n=3, protein 10 nM, 1 h room temperature
Summary of the method: as §1

[11] = target: ZO-1 PDZ2 K246A (Homo sapiens, UniProt Q07157, K246A); assay: ITC peptide binding
Sequence of ZO-1 PDZ2 K246A (Q07157 186-264 K246A limits assumed): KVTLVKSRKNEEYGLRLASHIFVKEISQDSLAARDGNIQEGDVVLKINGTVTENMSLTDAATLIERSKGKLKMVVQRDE
Summary of the method: (§2)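 Each PDZ2 domain, wild type or point mutant, was held at 20 μM in 20 mM HEPES, 150 mM NaCl, pH 7.5, degassed. It was titrated with 20 × 15 μl injections of 200 μM Cx43 C-terminal 20-mer peptide, stirred at 250 rpm, with 5 min between injections. Peptide-into-buffer dilution heat was subtracted, and integrated data were fitted to a binding model. Representative of duplicate runs.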

[12] = target: ZO-1 PDZ2 K194A (Homo sapiens, UniProt Q07157, K194A); assay: ITC peptide binding
Summary of the method: as §2

[13] = target: ZO-1 PDZ2 R219A (Homo sapiens, UniProt Q07157, R219A); assay: ITC peptide binding
Summary of the method: as §2

[14] = target: ZO-1 PDZ2 R193A (Homo sapiens, UniProt Q07157, R193A); assay: ITC peptide binding
Summary of the method: as §2

[15] = target: ZO-1 PDZ2 R201A (Homo sapiens, UniProt Q07157, R201A); assay: ITC peptide binding
Sequence of ZO-1 PDZ2 R201A (Q07157 186-264 R201A limits assumed): as the sequence (Q07157 186-264 K246A limits assumed) above, with R16A, A61K counted along it
Summary of the method: as §2

[16] = target: the molecule itself; assay: SEC
[17] = target: B1; assay: ITC
[18] = target: T1, ZO-1 PDZ2 K194A (human, UniProt Q07157 186-264, K194A); assay: ITC
T1 sequence: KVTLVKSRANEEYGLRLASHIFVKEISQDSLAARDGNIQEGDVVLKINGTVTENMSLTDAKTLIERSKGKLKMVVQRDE

[19] = target: T2, ZO-1 PDZ2 R193A (human, UniProt Q07157 186-264, R193A); assay: ITC
T2 sequence: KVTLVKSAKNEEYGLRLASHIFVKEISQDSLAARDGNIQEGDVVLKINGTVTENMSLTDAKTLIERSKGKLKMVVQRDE

[20] = target: T3, ZO-1 PDZ2 R219A (human, UniProt Q07157 186-264, R219A); assay: ITC
T3 sequence: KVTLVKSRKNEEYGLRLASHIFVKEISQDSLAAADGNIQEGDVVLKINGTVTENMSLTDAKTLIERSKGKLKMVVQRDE

[21] = target: T4, ZO-1 PDZ2 K253A (human, UniProt Q07157 186-264, K253A); assay: ITC
T4 sequence: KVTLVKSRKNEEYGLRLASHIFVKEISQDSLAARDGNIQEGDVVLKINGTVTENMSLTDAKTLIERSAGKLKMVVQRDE

[22] = target: T5, ZO-1 PDZ2 R251AK253A (human, UniProt Q07157 186-264, R251A | K253A); assay: ITC
T5 sequence: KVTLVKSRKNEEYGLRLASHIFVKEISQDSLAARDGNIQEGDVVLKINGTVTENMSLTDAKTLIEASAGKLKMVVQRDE

[23] = target: T6, ZO-1 PDZ2 R251A (human, UniProt Q07157 186-264, R251A); assay: ITC
T6 sequence: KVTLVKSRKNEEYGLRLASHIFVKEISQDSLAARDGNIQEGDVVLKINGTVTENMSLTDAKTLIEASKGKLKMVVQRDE

Molecule: ZO-2 PDZ2 (from UniProt Q9UDY2)
- Kd [2]: 391 µM

Molecule: ZO-1 PDZ2 (from UniProt Q07157)
- Kd [3]: 15.5 µM

Molecule: Cc1c2oc3c(C)ccc(C(=O)N[C@@H]4C(=O)N[C@H](C(C)C)C(=O)N5CCC[C@H]5C(=O)N(C)CC(=O)N(C)[C@@H](C(C)C)C(=O)O[C@@H]4C)c3nc-2c(C(=O)N[C@@H]2C(=O)N[C@H](C(C)C)C(=O)N3CCC[C@H]3C(=O)N(C)CC(=O)N(C)[C@@H](C(C)C)C(=O)O[C@@H]2C)c(N)c1=O [actinomycin D] (I: T[dV]P[Sar][NMeV] / II: T[dV]P[Sar][NMeV]; ester I:1-I:C, II:1-II:C; linker I:N-II:N via Actinocin(9to1))
- speckle protein distribution [7]: fewer and/or abnormally large clusters

Molecule: PtdIns(3,4)P2
- inhibition of association of GST-ZO2-PDZ2 with the Cx43 peptide [4]: inhibited association
- PtdInsP selectivity (relative binding) [8]: slight preference
- PtdInsP binding as compared to PtdIns(4,5)P2 or PtdIns(3,5)P2 [9]: slightly stronger
- PtdInsP binding as compared to PtdIns(4,5)P2 or PtdIns(3,5)P2 [10]: slightly stronger

Molecule: PtdIns(3,4,5)P3
- inhibition of association of GST-ZO2-PDZ2 with the Cx43 peptide [4]: inhibited association
- PtdInsP selectivity (relative binding) [8]: followed by PtdIns(3,4,5)P3, PtdIns(4,5)P2 and PtdIns(3,5)P2
- PtdInsP binding as compared to PtdIns(4,5)P2 or PtdIns(3,5)P2 [9]: slightly stronger
- PtdInsP binding as compared to PtdIns(4,5)P2 or PtdIns(3,5)P2 [10]: slightly stronger

Molecule: PtdIns(3,5)P2
- PtdInsP selectivity (relative binding) [8]: followed by PtdIns(3,4,5)P3, PtdIns(4,5)P2 and PtdIns(3,5)P2

Molecule: Phosphatidylinositol 4,5-bisphosphate [PtdIns(4,5)P2]
- PtdInsP selectivity (relative binding) [8]: followed by PtdIns(3,4,5)P3, PtdIns(4,5)P2 and PtdIns(3,5)P2

Molecule: B1
- stoichiometry N [16]: 2

Molecule: PSSRASSRASSRPRPDDLEI [Connexin 43 (Cx43) C-terminal peptide]
- Kd [17]: 9.9 ± 1.3 µM
- Kd [18]: 12 ± 1.6 µM
- Kd [19]: 11 ± 2.1 µM
- Kd [20]: 11 ± 1.6 µM
- Kd [21]: 22 ± 3.6 µM
- Kd [22]: 21 ± 3.2 µM
- Kd [23]: 19 ± 3.4 µM

Second part, the molecule after the results:

- lipid binding [1]: bound non-selectively
Molecule: phosphatidic acid [PA]

- inhibition of association of GST-ZO2-PDZ2 with the Cx43 peptide [4]: no effect
- lipid binding [1]: bound non-selectively
Molecule: phosphatidylserine [PS]

- stoichiometry N [5]: 2
- Kd [6]: 9.9 µM
Molecule: GST-ZO2-PDZ2 WT (domain or fragment)

- lipid binding [1]: bound non-selectively
Molecule: phosphatidylinositol [PtdIns]

- binding to the Cx43 peptide [11]: no significant binding
- effect of mutation on peptide affinity [12]: little effect
- effect of mutation on peptide binding [13]: no effect
- effect of mutation on peptide affinity [14]: little effect
- binding to the Cx43 peptide [15]: no significant binding
Molecule: NH2.PSSRASSRASSRPRPDDLEI.OH [Connexin43 peptide]
